# Measured values from PubChem BioAssay.
# The source made the active and inactive calls.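 The calls were made as follows, unless noted: active = GFP response above 150% of the DMSO level; inconclusive = fewer than 70 events counted for a yeast strain; inactive = the rest.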
# Key:
# [1] = hit retest on RPL19A-GFP reporter strain – cell-based, S. cerevisiae, flow cytometry, cherry picks, mother/daughter gates, confirmation (AID 2270;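 active = GFP response below 50% of the DMSO control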); conditions: 3 h, at 10 µM, stronger effect = lower value, 100 = same GFP as DMSO wells
# [2] = yeast TOR pathway reporter LAP4-GFP change – cell-based, cherry picks, flow cytometry, mother/daughter gates, confirmation (AID 2271;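 active = GFP response above 150% of the DMSO control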;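 also: ratio of sample to DMSO plate mean so 100% equals DMSO level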); conditions: S. cerevisiae LAP4-GFP strain, 3 h, at 10 µM, stronger effect = higher value, 100 means same as DMSO control
# Method in brief: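 Measured by: GFP by flow cytometry. Test system: GFP-fusion yeast strain. Input: yeast cells seeded at OD600 of 0.2. Timing: 30 °C, 3 h compound incubation, rotating. Buffer or medium: synthetic complete medium for yeast. Benchmarks: DMSO-only negative wells, rapamycin 400 ng/mL positive wells. Compound: 10 µM single dose.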
# [3] = TOR pathway reporter MEP2-GFP, retest of hits – S. cerevisiae, flow cytometry GFP, cherry picks, confirmation (AID 2272;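 active = GFP response above 150% of the DMSO control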;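 also: ratio of well signal to plate DMSO mean so 100% equals DMSO level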); conditions: S. cerevisiae MEP2-GFP strain, 3 h, at 10 µM, stronger effect = higher value
# [4] = yeast AGP1-GFP fluorescence change, single-dose – cell-based, flow cytometry, S. cerevisiae, cherry picks, confirmation (AID 2273);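 also: median GFP channel fluorescence over the whole cell population gate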; conditions: S. cerevisiae AGP1-GFP strain, 3 h, at 10 µM
# [5] = TOR pathway CIT2 reporter hit retest – S. cerevisiae, GFP fusion, cherry picks, mother/daughter gates, confirmation (AID 2274); conditions: S. cerevisiae CIT2-GFP strain, flow cytometry, 3 h, at 10 µM, stronger effect = higher value
# [6] = measured here: daughter cell gate
# [7] = measured here: mother cell gate
# [8] = measured here: daughter cell gate response
# [9] = measured here: mother cell gate response
Structure (SMILES),GFP response vs DMSO [1],"GFP response vs DMSO [1, 6] [%]","GFP response vs DMSO [1, 7] [%]",GFP response relative to DMSO [2],"GFP response relative to DMSO [2, 8] [%]","GFP response relative to DMSO [2, 9] [%]",GFP response vs DMSO [3],"GFP response, % of DMSO [4]","GFP response, % of DMSO [5]","GFP response, % of DMSO [5, 6] [%]","GFP response, % of DMSO [5, 7] [%]"
Cc1c(C(=O)NCCSCc2cccc(C(F)(F)F)c2)cnn1-c1ccc(F)cc1,102% (inactive),103,103,98.8% (inactive),96.5,98.5,104% (inactive),99.1% (inactive),108% (inactive),102,108
O=C1C(Cl)=C(Nc2ccccc2O)C(=O)N1CCc1ccccc1,98% (inactive),97.8,97.9,103% (inactive),101,104,112% (inactive),104% (inactive),106% (inactive),104,104
CCOC(=O)c1ccc(N=Cc2nc(-c3ccccc3)oc2OC(C)=O)cc1,104% (inactive),105,101,154% (active),138,170,96.8% (inactive),92.2% (inactive),93% (inactive),93.8,89.5
Cc1sc(NC(=O)c2ccco2)nc1-c1ccccc1,93.8% (inactive),92.2,93.6,111% (inactive),105,113,102% (inactive),89.5% (inactive),102% (inactive),98.1,101
CC(=O)Nc1cccc(/C(C)=N/NC(=O)c2ccccc2Cl)c1,98.2% (inactive),97.9,98.7,102% (inactive),102,99.3,100% (inactive),101% (inactive),99.7% (inactive),101,99.7
COc1ccccc1-c1noc(CCC(=O)Nc2cccc(C)c2)n1,99.9% (inactive),100,100,96.5% (inactive),96.5,96.5,97.5% (inactive),90.8% (inactive),95% (inactive),98.3,95.6
O=C(NNC(=S)NC(=O)c1ccco1)c1ccc(F)cc1,106% (inactive),106,105,115% (inactive),115,114,115% (inactive),104% (inactive),107% (inactive),116,102
COc1ccc(NC(=S)NCCCCCC(=O)C[N+](=O)[O-])cc1,96% (inactive),96.4,96.1,90.2% (inactive),91.2,89.7,98.3% (inactive),98.7% (inactive),99.7% (inactive),101,97.3
Cc1cc(Cl)ccc1N1C(=O)CC(SCCC(=O)O)C1=O (centres undefined),96.4% (inactive),97.6,95.3,103% (inactive),102,105,102% (inactive),97.8% (inactive),103% (inactive),103,101
N#C/C(=C/c1ccc(N2CCOCC2)o1)c1ccc(Br)cc1,96.6% (inactive),95.9,95,114% (inactive),114,115,114% (inactive),95.5% (inactive),102% (inactive),101,99.3
Cc1nc(SC2CC(=O)N(c3ccccc3)C2=O)nc2c1CCCC2 (centres undefined),95.4% (inactive),95.9,95.8,97.9% (inactive),97.6,97.2,96.2% (inactive),93.1% (inactive),101% (inactive),101,99.7
Cc1cc(N)ccc1NC(=O)c1ccccc1,101% (inactive),99.6,102,98.2% (inactive),99.1,98.4,105% (inactive),103% (inactive),100% (inactive),101,101
CCn1c(=O)c(C(=O)NCc2ccc(OC)c(OC)c2)c(O)c2ccccc21,97.6% (inactive),99.1,99.2,94.1% (inactive),92.8,94,100% (inactive),103% (inactive),105% (inactive),106,106
CCOC(=O)C(=Cc1ccc(F)cc1)C(=O)OCC,101% (inactive),101,100,107% (inactive),102,111,100% (inactive),96.7% (inactive),93.9% (inactive),94.8,92.3
COc1ccc(OC)c(NC(=O)c2cccc3c2C(=O)N(C2CCCCC2)C3)c1,97.8% (inactive),98.4,98.4,92.8% (inactive),92.8,90.8,98.3% (inactive),97.8% (inactive),101% (inactive),103,98.5
O=C1CC(Sc2nnnn2C2CCCCC2)C(=O)N1c1ccccc1 (centres undefined),94.3% (inactive),95.5,94.8,107% (inactive),104,107,97.5% (inactive),99.3% (inactive),95% (inactive),94.6,93.3
O=C1CC(c2ccccc2)CN1S(=O)(=O)c1ccccc1 (centres undefined),98.4% (inactive),96.4,98.9,97.9% (inactive),99.2,97.2,105% (inactive),101% (inactive),103% (inactive),103,103

Structure (SMILES),GFP response vs DMSO [1],"GFP response vs DMSO [1, 6] [%]","GFP response vs DMSO [1, 7] [%]",GFP response relative to DMSO [2],"GFP response relative to DMSO [2, 8] [%]","GFP response relative to DMSO [2, 9] [%]",GFP response vs DMSO [3],"GFP response, % of DMSO [4]","GFP response, % of DMSO [5]","GFP response, % of DMSO [5, 6] [%]","GFP response, % of DMSO [5, 7] [%]"
O=C1c2ccsc2SCCN1Cc1ccc(F)cc1,97% (inactive),94.4,100,111% (inactive),110,113,90.5% (inactive),97.3% (inactive),100% (inactive),103,89.5
O=C(/C=C/c1ccc(O)cc1)c1ccc(O)cc1O,93.7% (inactive),92.9,94.6,96.7% (inactive),97.6,96.1,102% (inactive),109% (inactive),103% (inactive),103,102
O=C(c1c(F)cccc1F)N1CCN(c2ccccc2F)CC1,99.4% (inactive),99.1,98.4,103% (inactive),102,103,100% (inactive),92.1% (inactive),107% (inactive),106,106
CS(=O)(=O)N1N=C(c2ccc(Br)cc2)CC1c1ccc2c(c1)OCO2 (centres undefined),102% (inactive),101,102,105% (inactive),104,104,114% (inactive),99.3% (inactive),109% (inactive),111,107
Cc1ccc(CS(=O)(=O)c2ncc(Cl)c(C(=O)Nc3nnc(C)s3)n2)cc1,99.6% (inactive),99.8,98.6,102% (inactive),104,104,101% (inactive),113% (inactive),103% (inactive),99.3,104
COc1cc(N2C(=O)C=CC2=O)c(OC)cc1Cl,85.7% (inactive),90,75,303% (active),211,272,133% (inactive),108% (inactive),90% (inactive),96.5,79.4
COc1cccc(C(=O)Nc2ccc(C)cc2)c1,100% (inactive),99.9,100,101% (inactive),99.2,101,102% (inactive),91.2% (inactive),107% (inactive),106,106
Cc1[nH][nH]c(=O)c1C(c1ccc(-c2ccc(Cl)c(Cl)c2)o1)c1c(C)[nH][nH]c1=O,104% (inactive),104,101,173% (active),142,169,130% (inactive),115% (inactive),103% (inactive),105,102
COC(=O)c1ccccc1Sc1ncnc2onc(C)c12,101% (inactive),100,101,111% (inactive),106,112,120% (inactive),93.2% (inactive),108% (inactive),106,107
Cc1ccc(C(=O)N2c3ccccc3NC(=O)C2C)cc1 (centres undefined),99.9% (inactive),98.1,100,102% (inactive),98.7,105,100% (inactive),100% (inactive),97.8% (inactive),94.8,98.7
O=[N+]([O-])c1ccc(S(=O)(=O)c2ccccc2)nc1,84.5% (inactive),96.4,77.4,176% (active),156,174,126% (inactive),114% (inactive),108% (inactive),131,91.5
NC(=O)c1ccc(Oc2ccc(-c3nnco3)cc2)c([N+](=O)[O-])c1,98.4% (inactive),100,99.1,93.8% (inactive),95.6,94.2,100% (inactive),98.7% (inactive),110% (inactive),105,112
Cc1nc(Sc2ccccc2)c(C#N)c(C)c1[N+](=O)[O-],98.2% (inactive),99.4,96.6,94.1% (inactive),92.8,91.9,109% (inactive),88.4% (inactive),115% (inactive),117,113
O=C(Nc1nc(-c2ccc(F)cc2)cs1)c1cnccn1,97.8% (inactive),98.3,98.1,101% (inactive),97.9,101,110% (inactive),96.2% (inactive),105% (inactive),98.3,104
Nc1cccc(C(=O)Nc2ccccc2Cl)c1,99.8% (inactive),99.1,98.9,97.9% (inactive),97.6,98.3,100% (inactive),93.5% (inactive),103% (inactive),103,101
COc1ccc(C(=O)NC(=S)Nc2ccc(CN3CCOCC3)cc2)cc1,101% (inactive),98.8,99.9,99.5% (inactive),99.1,99.4,99% (inactive),101% (inactive),98.8% (inactive),99.2,98.1
N#C/C(=C\c1cccc(Oc2ccccc2)c1)C(=O)N1CCOCC1,97.8% (inactive),97.8,95.1,137% (inactive),128,141,98.8% (inactive),104% (inactive),90.9% (inactive),90.5,87.8
